Assay results: ChEMBL document CHEMBL4765334, “Chemical profiling of HIV-1 capsid-targeting antiviral PF74” (Eur J Med Chem, 2020)

Assays:
[1] = test system: TZM; test: Cytotoxicity against human TZM-GFP cells incubated for 72 hrs by XTT assay; assay type: cell-based; settings: tzm, 72 h
Outline: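 TZM-GFP cells seeded at 1 × 10^4 per well and exposed continuously to increasing compound concentrations for 72 h. Viable cell number read by XTT proliferation kit. CC50 fitted as log(inhibitor) vs normalized response, variable slope, per independent assay and averaged. Run in duplicate, at least two independent experiments, reported as mean ± standard deviation.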

[2] = test system: Human immunodeficiency virus 1; test: Binding affinity to covalently-crosslinked hexameric HIV1 capsid protein A14C/E45C/W184A/M185A mutant expressed in Escherichia coli BL21(DE3)RIL assessed as change in melting temperature at 20 uM incubated for 30 mins by thermal shift dye based fluorescence analysis
Outline: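 Thermal shift: 15 μM CA121 in 50 mM sodium phosphate pH 8.0 with Sypro Orange and compound at 20 μM final or DMSO control. Heated 25 to 95 °C at 0.2 °C/10 s; fluorescence Ex 475–500, Em 520–590 nm. ΔTm = Tm(compound) − T0(DMSO) for CA hexamer melting.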

[3] = test system: Human immunodeficiency virus 1; test: Antiviral activity against HIV1 NL4-3 infected in human TZM-GFP cells assessed as number of GFP positive cells incubated for 48 hrs by imaging reader; assay type: functional, organism-based; settings: Human immunodeficiency virus 1, NL4-3, TZM
Outline: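 TZM-GFP cells seeded 1 × 10^4/well and given increasing compound concentrations 24 h later; infected with HIV-1 NL4-3 (MOI = 1) after a further 24 h. Read-out after 48 h: GFP-positive cell counts (LTR-driven) versus DMSO controls. EC50 fitted as log(inhibitor) vs normalized response, variable slope, per experiment and averaged; mean ± SD, duplicates, at least two independent experiments.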

[4] = Metabolic stability at phase 1 in mouse liver microsomes assessed as half life at 1 uM by LC-MS/MS analysis; assay type: ADME, Microsome; settings: for t1/2: microsomes, 1 µM; for half-life at 1 µM: liver microsomes
[5] = Stability of the compound in mouse plasma assessed as half life incubated for 3 hrs by LC-MS/MS analysis; assay type: ADME, cell-free
[6] = Stability of the compound in human plasma assessed as half life incubated for 3 hrs by LC-MS/MS analysis; assay type: ADME, cell-free
[7] = Metabolic stability at phase 1 in human liver microsomes assessed as half life at 1 uM by LC-MS/MS analysis; assay type: ADME, Microsome

SMILES | CC50 [1] | ΔTm [2] | EC50 [3] | t1/2 [4] | t1/2 [5] | t1/2 [6] | t1/2 [7] | half-life at 1 µM [4]
Cc1cc(N(C)C(=O)[C@H](Cc2ccccc2)NC(=O)Cc2c(C)[nH]c3ccccc23)n[nH]1 | < 100 µM | 0 °C | > 20 µM | – | – | – | – | –
Cc1[nH]c2ccccc2c1CC(=O)N[C@@H](Cc1ccccc1)C(=O)Nc1ccc(Cl)cc1 | > 100 µM | 0 °C | > 20 µM | – | – | – | – | –
CC(C)n1cc(CC(=O)N[C@@H](Cc2ccccc2)C(=O)N(C)c2ccc(Cl)cc2)c2ccccc21 | 10 µM | 7.1 °C | 0.32 µM | – | – | – | – | –
Cc1[nH]c2ccccc2c1CC(=O)N[C@@H](Cc1ccccc1)C(=O)NC12CC3CC(CC(C3)C1)C2 | > 100 µM | -0.8 °C | > 20 µM | – | – | – | – | –
Cc1[nH]c2ccccc2c1CC(=O)N[C@@H](Cc1ccccc1)C(=O)N(C)c1cccc(C(F)(F)F)c1 | 18 µM | 5.4 °C | 0.58 µM | – | – | – | – | –
CN(C(=O)[C@H](Cc1ccccc1)NC(=O)Cc1c[nH]c2ccccc12)c1cc(F)cc(F)c1 | < 50 µM | 2.3 °C | 2.5 µM | 0.6 min | > 360 min | > 360 min | 0.9 min | –
O=C(Cc1c[nH]c2ccccc12)N[C@@H](Cc1ccccc1)C(=O)Nc1cccc(-c2nnn[nH]2)c1 | > 100 µM | -0.7 °C | > 20 µM | – | – | – | – | –
O=C(Cc1c[nH]c2ccccc12)N[C@@H](Cc1ccccc1)C(=O)Nc1ccccc1 | 96 µM | 0 °C | > 20 µM | – | – | – | – | –
CCn1c(C)c(CC(=O)N[C@@H](Cc2ccccc2)C(=O)N(C)c2cccc(F)c2)c2ccccc21 | 20 µM | 10.8 °C | 0.33 µM | – | – | – | – | –
CCn1cc(CC(=O)N[C@@H](Cc2ccccc2)C(=O)N(C)c2ccccc2)c2ccccc21 | 23 µM | 6.7 °C | 0.31 µM | – | > 360 min | > 360 min | 0.9 min | 0.5 min
CCn1c(C)c(CC(=O)N[C@@H](Cc2ccccc2)C(=O)N(C)c2ccc(Cl)cc2)c2ccccc21 | 27 µM | 11.9 °C | 0.24 µM | – | – | – | – | –
CCn1cc(CC(=O)N[C@@H](Cc2ccccc2)C(=O)N(C)c2ccc(Cl)cc2)c2ccccc21 | 16 µM | 8.6 °C | 0.25 µM | – | – | – | – | –
Cc1[nH]c2ccccc2c1CC(=O)N[C@@H](Cc1ccccc1)C(=O)N(C)c1cccc(F)c1 | > 50 µM | 6.2 °C | 0.69 µM | – | – | – | – | –
Cc1[nH]c2ccccc2c1CC(=O)N[C@@H](Cc1ccccc1)C(=O)Nc1cccnn1 | > 100 µM | 0 °C | > 20 µM | – | – | – | – | –
CCN(C(=O)[C@H](Cc1ccccc1)NC(=O)Cc1c(C)n(CC)c2ccccc12)c1ccccc1 | 20 µM | 10 °C | 0.56 µM | – | – | – | – | –
CCn1cc(CC(=O)N[C@@H](Cc2ccccc2)C(=O)N(C)c2cccc(Cl)c2)c2ccccc21 | 20 µM | 5.8 °C | 2 µM | – | – | – | – | –
O=C(Cc1c[nH]c2ccccc12)N[C@@H](Cc1ccccc1)C(=O)Nc1ccc2ncsc2c1 | 68 µM | 0 °C | > 20 µM | – | – | – | – | –
CN(C(=O)[C@H](Cc1ccccc1)NC(=O)Cc1c[nH]c2ccccc12)c1cccc(Br)c1 | < 50 µM | 3.5 °C | 2 µM | – | – | – | – | –
CN(C(=O)[C@H](Cc1ccccc1)NC(=O)Cc1c[nH]c2ccccc12)c1cccnc1 | > 100 µM | -0.8 °C | > 20 µM | – | – | – | – | –
Cc1[nH]c2ccccc2c1CC(=O)N[C@@H](Cc1ccccc1)C(=O)NC(c1ccccc1)c1ccccc1 | > 100 µM | 0 °C | > 20 µM | – | – | – | – | –
Cc1[nH]c2ccccc2c1CC(=O)N[C@@H](Cc1ccccc1)C(=O)Nc1ccc2ncsc2c1 | 49 µM | 1.4 °C | 10 µM | – | – | – | – | –
CC(C)n1cc(CC(=O)N[C@@H](Cc2ccccc2)C(=O)N(C)c2cccc(F)c2)c2ccccc21 | 12 µM | 5.8 °C | 0.32 µM | – | – | – | – | –
Cc1[nH]c2ccccc2c1CC(=O)N[C@@H](Cc1ccccc1)C(=O)N(C)c1cccnc1 | > 100 µM | 0 °C | > 20 µM | – | – | – | – | –
O=C(Cc1c[nH]c2ccccc12)N[C@@H](Cc1ccccc1)C(=O)Nc1nc2ccccc2[nH]1 | 44 µM | -0.6 °C | > 20 µM | – | – | – | – | –
CCn1c(C)c(CC(=O)N[C@@H](Cc2ccccc2)C(=O)N(C)c2ccc(C)cc2)c2ccccc21 | 18 µM | 11 °C | 0.23 µM | – | – | – | – | –
Cc1ccc(N(C)C(=O)[C@H](Cc2ccccc2)NC(=O)Cc2c(C)n(C(C)C)c3ccccc23)cc1 | 10 µM | 8.4 °C | 0.63 µM | – | – | – | – | –

SMILES | CC50 [1] | ΔTm [2] | EC50 [3] | t1/2 [4] | t1/2 [5] | t1/2 [6] | t1/2 [7] | half-life at 1 µM [4]
Cc1c(CC(=O)N[C@@H](Cc2ccccc2)C(=O)N(C)c2cccc(Cl)c2)c2ccccc2n1C(C)C | 14 µM | 5.5 °C | 0.36 µM | – | – | – | – | –
CN(C(=O)[C@H](Cc1ccccc1)NC(=O)Cc1c[nH]c2ccccc12)c1ccc(Cl)cc1 | < 50 µM | 4.6 °C | 0.45 µM | – | – | – | – | –
Cc1[nH]c2ccccc2c1CC(=O)N[C@@H](Cc1ccccc1)C(=O)Nc1cccc(C#N)c1 | > 100 µM | -0.5 °C | > 20 µM | – | – | – | – | –
Cc1[nH]c2ccccc2c1CC(=O)N[C@@H](Cc1ccccc1)C(=O)NCc1cccc2[nH]ccc12 | 36 µM | 0 °C | > 20 µM | – | – | – | – | –
CCN(C(=O)[C@H](Cc1ccccc1)NC(=O)Cc1cn(C(C)C)c2ccccc12)c1ccccc1 | 15 µM | 5.7 °C | 0.87 µM | – | – | – | – | –
Cc1[nH]c2ccccc2c1CC(=O)N[C@@H](Cc1ccccc1)C(=O)N(C)c1ccccc1 | – | 7.4 °C | 0.61 µM | – | – | > 360 min | – | 0.6 min
CN(C(=O)[C@H](NC(=O)Cc1c[nH]c2ccccc12)c1ccccc1)c1ccccc1 | > 50 µM | 1.5 °C | > 20 µM | – | – | – | – | –
Cc1[nH]c2ccccc2c1CC(=O)N[C@@H](Cc1ccccc1)C(=O)N(C)c1cccnn1 | > 100 µM | 3.2 °C | 3.7 µM | – | – | – | – | –
Cc1[nH]c2ccccc2c1CC(=O)N[C@@H](Cc1ccccc1)C(=O)Nc1ccccc1 | 40 µM | 0.7 °C | > 20 µM | – | – | – | – | –
O=C(Cc1c[nH]c2ccccc12)N[C@@H](Cc1ccccc1)C(=O)O | > 50 µM | -0.6 °C | > 20 µM | – | – | – | – | –
Cc1c(CC(=O)N[C@@H](Cc2ccccc2)C(=O)N(C)c2cccc(F)c2)c2ccccc2n1C(C)C | 17 µM | 7 °C | 0.29 µM | – | – | – | – | –
Cc1cc(NC(=O)[C@H](Cc2ccccc2)NC(=O)Cc2c[nH]c3ccccc23)n[nH]1 | > 100 µM | 0 °C | > 20 µM | – | – | – | – | –
Cc1cc(NC(=O)[C@H](Cc2ccccc2)NC(=O)Cc2c(C)[nH]c3ccccc23)n[nH]1 | > 100 µM | 0 °C | > 20 µM | – | – | – | – | –
CCn1c(C)c(CC(=O)N[C@@H](Cc2ccccc2)C(=O)N(C)c2cccc(Cl)c2)c2ccccc21 | 16 µM | 9.2 °C | 0.49 µM | – | – | – | – | –
Cc1[nH]c2ccccc2c1CC(=O)N[C@@H](Cc1ccccc1)C(=O)Nc1nc2ccccc2[nH]1 | 15 µM | -0.6 °C | 11 µM | – | – | – | – | –
CCn1cc(CC(=O)N[C@@H](Cc2ccccc2)C(=O)N(C)c2cccc(F)c2)c2ccccc21 | 31 µM | 5.9 °C | 0.84 µM | – | – | – | – | –
O=C(Cc1c[nH]c2ccccc12)N[C@@H](Cc1ccccc1)C(=O)NCc1cccc2[nH]ccc12 | < 100 µM | 0.5 °C | > 20 µM | – | – | – | – | –
O=C(Cc1c[nH]c2ccccc12)N[C@@H](Cc1ccccc1)C(=O)NC(c1ccccc1)c1ccccc1 | > 100 µM | -1.6 °C | > 20 µM | – | – | – | – | –
Cc1[nH]c2ccccc2c1CC(=O)N[C@@H](Cc1ccccc1)C(=O)Nc1ccc(C#N)cc1 | > 100 µM | -0.6 °C | > 20 µM | – | – | – | – | –
CN(C(=O)[C@H](Cc1ccccc1)NC(=O)Cc1c[nH]c2ccccc12)c1ccc(Cl)nc1 | – | 4.9 °C | 0.26 µM | 0.7 min | > 360 min | > 360 min | 2.1 min | –
CCN(C(=O)[C@H](Cc1ccccc1)NC(=O)Cc1c[nH]c2ccccc12)c1ccccc1 | 70 µM | 6.4 °C | 0.44 µM | – | – | – | – | –
CCn1cc(CC(=O)N[C@@H](Cc2ccccc2)C(=O)N(C)c2ccc(C)cc2)c2ccccc21 | 14 µM | 8.6 °C | 0.34 µM | – | – | – | – | –
Cc1c(CC(=O)N[C@@H](Cc2ccccc2)C(=O)N(C)c2ccc(Cl)cc2)c2ccccc2n1C(C)C | 14 µM | 8.5 °C | 0.15 µM | – | – | – | – | –
O=C(Cc1c[nH]c2ccccc12)N[C@@H](Cc1ccccc1)C(=O)Nc1cccnn1 | > 100 µM | 0.8 °C | > 20 µM | – | – | – | – | –
CC(C)n1cc(CC(=O)N[C@@H](Cc2ccccc2)C(=O)N(C)c2cccc(Cl)c2)c2ccccc21 | 13 µM | 4.5 °C | 1.3 µM | – | – | – | – | –
